High-throughput results (PubChem)
Shown are actives, neighbours in structure and some others; about 2.5% of the full set was active somewhere.
GalR3 antagonist – human GalR3 antagonism; O60755; HEK293 GalR3-CNG cAMP membrane potential fluorescence; galR3 body fused to GalR1 C-terminus; inhibition, % at 3 µM; 0.44% of 360,000 active; AID 651719;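 active = inhibition above the screen-wide average plus 3 SD, cut at about 13% in these data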;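 also: forskolin and galanin both at EC90 stimulate the cells; cAMP rise reported by CNG channel membrane potential dye signal; 0% = forskolin plus galanin with DMSO and 100% = forskolin alone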
Target sequence (O60755 1-299 limits assumed): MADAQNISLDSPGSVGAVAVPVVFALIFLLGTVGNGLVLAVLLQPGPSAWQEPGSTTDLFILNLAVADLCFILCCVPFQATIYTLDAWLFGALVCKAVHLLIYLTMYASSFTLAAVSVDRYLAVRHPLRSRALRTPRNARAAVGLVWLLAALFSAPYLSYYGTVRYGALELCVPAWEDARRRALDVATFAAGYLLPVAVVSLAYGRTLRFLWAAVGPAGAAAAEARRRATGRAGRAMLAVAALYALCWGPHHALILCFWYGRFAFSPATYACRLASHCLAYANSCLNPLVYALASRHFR
NR2E3 ag-1 – human photoreceptor-specific nuclear receptor agonism. Q9Y5X4. CHO-S Gal4-NCOR/VP16-NR2E3 two-hybrid, luciferase. 0.35% of 360,000 active. inhibition of corepressor binding, % at 3.98 µM;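 active = inhibition above the mean of all tested compounds plus 3 SD, cut at about 70% in these data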;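 also: 0% = DMSO with NR2E3 transfected cells and 100% = cells lacking NR2E3 construct; higher means lower luciferase signal from less NR2E3 corepressor binding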
Target sequence (Q9Y5X4 whole entry, looked up, the tested form may be a part): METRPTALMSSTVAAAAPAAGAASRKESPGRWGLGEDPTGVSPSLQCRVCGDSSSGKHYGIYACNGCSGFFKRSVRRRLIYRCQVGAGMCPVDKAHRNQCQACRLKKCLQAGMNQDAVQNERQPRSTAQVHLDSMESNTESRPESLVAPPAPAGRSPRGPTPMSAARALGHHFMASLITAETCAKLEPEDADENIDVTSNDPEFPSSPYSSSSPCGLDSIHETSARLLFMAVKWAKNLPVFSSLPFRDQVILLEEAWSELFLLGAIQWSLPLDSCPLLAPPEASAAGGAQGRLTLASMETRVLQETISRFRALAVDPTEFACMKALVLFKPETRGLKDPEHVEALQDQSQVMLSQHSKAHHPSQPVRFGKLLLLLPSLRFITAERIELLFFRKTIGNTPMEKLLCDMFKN
MsrA inh – inhibitors of bovine MsrA; 0.75% of 360,000 active; inhibition, % at 15.5 µM; purified bovine MsrA, absorbance read-out; in the data active = inhibition above about 4.5%;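 also: 0% = vehicle wells with enzyme and 100% = reference inhibitor wells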
NadD inh – NadD (S. aureus) enzyme inhibition; 0.78% of 360,000 active; AID 602399; purified NadD enzyme, colorimetric absorbance read-out; inhibition, % at 20 µM; in the data active = inhibition above about 26%
NR2E3 ag-2 – NR2E3 (human) agonism. inhibition of corepressor binding, % at 4.78 µM. GST-NR2E3/biotin-RetCOR TR-FRET, 1536-well. Q9Y5X4. 0.12% of 320,000 active. AID 2300;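 active = percent inhibition above the cutoff of mean plus 3 SD of all tested compounds, set per screening campaign, cut at about 20% in these data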;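 also: 0% = DMSO wells and 100% = biotin wells as full block of FRET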
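Material: NR2E3–RetCOR corepressor complex | Quantity: 1.35 nM GST-tagged NR2E3 final | Schedule: 5 h at 4 °C | Replication: Singlicate compound wells | Reagent: RetCOR corepressor, biotinylated, 7 nM | Controls: Biotin wells as high control, 0.6% DMSO wells as low control | Signal: TR-FRET, Eu(K)-anti-GST donor, streptavidin-D2 acceptor, ex 340, em 617/671 nm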
bovine MsrA act – activators of bovine methionine sulfoxide reductase A. AID 602163. 0.3% of 360,000 active. activation, % at 10.6 µM. purified bovine MsrA, absorbance read-out; in the data active = activation above about 7.5%;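 also: 0% = vehicle and 100% = reference activator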
NR2E3 ag conf – confirmation of human NR2E3 agonists | AID 624378 | CHO-S mammalian two-hybrid NR2E3-NCOR, luciferase luminescence | shares compounds with NR2E3 ag-1 | 51% of 2,300 active | inhibition, % at 3.98 µM;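 active = average inhibition above a cutoff equal to the mean inhibition of all tested compounds plus one SD, cut at about 70% in these data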;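 also: 0% = DMSO in NR2E3 cells and 100% = DMSO in cells lacking NR2E3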
VP16 counter – counter-screen for NR2E3 agonists: GAL4-VP16 reporter inhibitors; shares compounds with NR2E3 ag-1; CHO-S GAL4-VP16 luciferase reporter, luminescence; inhibition, % at 3.98 µM; 29% of 2,300 active; AID 624379;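 active = mean inhibition above a cutoff equal to the average over all tested compounds plus one standard deviation, cut at about 70% in these data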;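 also: luciferase from a UAS reporter driven by GAL4-VP16 transactivation; 0% = DMSO with VP16-transfected cells and 100% = DMSO with cells lacking VP16; higher means less reporter light so more repression of VP16 activity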
* hit, by the source's call; nt = no result given.

SMILES | GalR3 antagonist | NR2E3 ag-1 | MsrA inh | NadD inh | NR2E3 ag-2 | bovine MsrA act | NR2E3 ag conf | VP16 counter
COc1ccc(/C=c2\sc3nc(-c4ccccc4)c(-c4ccccc4)n3c2=O)cc1OC | 1 | -30 | -1 | 10 | 2 | 0 | nt | nt
Cc1ccccc1C(=O)N1CCN(c2ccc(NC(=S)NC(=O)c3cccs3)cc2)CC1 | -4 | 62 | 1 | 0 | 6 | -8 | 63 | 35
O=S1(=O)c2cccc3cccc(c23)N1Cc1nnc(-c2ccccc2Br)o1 | -3 | 69 | 1 | 4 | -6 | -5 | 87* | 72*
CC(=NNC(=S)Nc1ccccc1Cl)c1ccccn1 | -3 | 86* | 0 | 3 | nt | -8 | -38 | -17
C=C(C(=O)c1ccccc1)C(C)C(=C)C(=O)c1ccccc1 | -1 | 69 | 0 | -6 | 3 | -7 | 79* | 27
COc1ccc(Cc2nc3ccccc3n2CC(=O)N/N=C/c2ccccc2)cc1OC | -2 | -5 | 0 | 3 | -2 | 2 | nt | nt
C(=Cc1cnc2ccccc2n1)c1ccc2c(c1)OCO2 | -3 | 52 | 1 | -1 | nt | -12 | 37 | -3
C=CCn1c(C)cc(C(=O)CN2C(=O)c3ccccc3S2(=O)=O)c1C | nt | 56 | nt | -9 | 2 | -7 | 76* | 34
COc1cccc(CC(=O)OCC(=O)c2cc(OC)ccc2OC)c1 | -3 | 14 | 1 | -7 | 2 | -4 | nt | nt
COc1ccc(CNC(=O)c2ccc(Cl)c(S(=O)(=O)N3CCOCC3)c2)cc1OC | nt | 56 | nt | -1 | 1 | -3 | 49 | 52
Cc1ccc(Nc2c(-c3ccccn3)nc3cc(C)ccn23)cc1 | 2 | 68 | 1 | 6 | 2 | -11 | 99* | 87*
O=C(Cn1cccc1C(=O)c1ccccc1)NCc1ccccc1 | -1 | 3 | 0 | 10 | 2 | -2 | nt | nt
[O-][n+]1c2c(c3c4non(O)c4ccc31)CCCC2 | -5 | 70 | 0 | -2 | -3 | -5 | 65 | 36
O=Cc1ccc(O)c2ncccc12 | nt | 69 | nt | -3 | nt | -9 | -6 | -1
CCN(CC)C(=O)c1oc2ccc(S(=O)(=O)N3CC(C)CC(C)C3)cc2c1C (stereo unspecified) | -9 | 93* | -1 | -4 | 3 | -2 | 91* | 72*
O=C(CNc1cccc(S(=O)(=O)N2CCCC2)c1)Nc1ccc(C(F)(F)F)cc1 | -5 | 60 | 0 | -4 | 4 | -4 | 64 | 47
CCCCCCCCNc1ncnc2ccccc12 | nt | 92* | nt | -8 | 0 | -2 | 99* | 92*
O=C(CCC1CCCCC1)Nc1ccccc1C(=O)N1CCOCC1 | -3 | -10 | 1 | -1 | 3 | -2 | nt | nt
Cc1cc(C(=O)COc2ccccc2C(N)=O)c(C)n1CC1CCCO1 (stereo unspecified) | 12 | 69 | 0 | -5 | 1 | -5 | 90* | 69
CCOc1ccc(-c2nc(CSCC(=O)NCC3CCCO3)c(C)o2)cc1 (stereo unspecified) | -2 | 104* | 1 | 4 | 1 | -2 | 92* | 87*
CC(C)(C)C(=O)Nc1ccc(Sc2ccc([N+](=O)[O-])cc2)cc1 | -6 | 53 | 1 | -9 | -2 | -3 | 78* | 54
CSc1nc2ccc(S(=O)(=O)NC3CCCCC3)cc2s1 | -4 | 50 | 1 | -1 | 5 | 2 | 21 | 30
O=C(NCCN1CCOCC1)c1c(Cl)cccc1Cl | 0 | 4 | -1 | 10 | 0 | 0 | nt | nt
Cc1ccc(CNC(=O)Cc2csc(Nc3nc(=S)[nH]c4ccccc34)n2)cc1 | -8 | nt | 1 | nt | -2 | nt | nt | nt
COC(=O)[C@]12C[C@H](CC(=O)N3CCSCC3)C(=O)N(CCC3=CCCCC3)C1=C[C@H](COCc1ccccc1)O[C@@H]2C | -6 | nt | -1 | nt | nt | nt | nt | nt
SMILES | GalR3 antagonist | NR2E3 ag-1 | MsrA inh | NadD inh | NR2E3 ag-2 | bovine MsrA act | NR2E3 ag conf | VP16 counter
O=S(=O)(NCc1ccncc1)c1ccccc1 | 0 | 16 | 0 | -6 | 5 | 0 | nt | nt
Fc1ccccc1CNc1ncnc2sccc12 | -10 | 100* | 1 | -3 | 1 | -12 | 88* | 71*
CC1Sc2ccc(S(=O)(=O)N3CCC(C(=O)Nc4ccc(Cl)cc4)CC3)cc2NC1=O (stereo unspecified) | 11 | 103* | 0 | 7 | -2 | -3 | 94* | 75*
CCOC(=O)C1=C(O)C(=O)N(Cc2cccnc2)C1c1ccc(C)cc1 (stereo unspecified) | -6 | 1 | 0 | 0 | -5 | -7 | nt | nt
O=C(Nc1ccc(Cn2cccn2)cc1)c1ccc(COc2ccccc2Br)cc1 | -8 | 64 | 0 | 5 | -4 | -12 | 86* | -15
CCOC(=O)c1c(C)[nH]c(C(=O)OCC(=O)Nc2sccc2C(N)=O)c1C | -2 | 54 | -1 | 10 | 6 | -3 | 44 | 35
CN(CCC#N)C(=O)CSc1ncnc2sc(-c3ccccc3)cc12 | -3 | -53 | 1 | -2 | 3 | -5 | nt | nt
CCN1CCN(CCNC(=O)c2ccc(/C=C3\Sc4ccccc4N(Cc4ccccc4F)C3=O)cc2)CC1 | 7 | 48 | 2 | -3 | 1 | -1 | -11 | 35
CCN(CC)c1ccc(C=Nc2cc(C)cc(C)c2)c(O)c1 | -7 | 2 | 4 | -3 | 2 | -7 | nt | nt
O=C(Nc1ccc(Cl)cc1C(=O)Nc1ccncc1)c1ccco1 | -7 | 5 | 0 | -1 | -1 | -8 | nt | nt
O=C(CN1CCN(Cc2ccccc2Cl)CC1)N/N=C/C=C/c1ccco1 | -4 | -14 | 2 | -6 | -2 | -5 | nt | nt
COC(=O)Cc1ccc(NC(=O)c2ccc(C(C)(C)C)cc2)cc1 | 11 | 56 | 1 | -6 | 0 | -2 | 58 | 49
COc1ccccc1/C=C/C=N/NC(=O)CCC1C(=O)NN=C1C (stereo unspecified) | 2 | -1 | 4 | 3 | 4 | -3 | nt | nt
CCCNC(=O)C(=O)Nc1ccc2c(c1)N(S(=O)(=O)c1cccs1)CCC2 | -6 | -39 | -1 | -6 | -4 | 1 | nt | nt
N#C/C(=C(/O)c1ccc(F)cc1)c1nc2ccccc2s1 | -8 | -119 | 2 | -2 | 3 | 0 | nt | nt
O=C(NCC(=O)N1CCC2(CC1)NCCc1[nH]cnc12)c1ccccc1F | 4 | -2 | -1 | -4 | 1 | -2 | nt | nt
Cc1cc(C)c(C#N)c(SCc2nnc(-c3ccccc3)o2)n1 | -2 | 88* | -1 | -2 | -3 | -2 | 73* | 38
Oc1ccccc1C=NNC(=S)NC1CC2C=CC1C2 (stereo unspecified) | -6 | 57 | 2 | -5 | nt | -1 | -90 | -98
O=C(O)CN1C(=O)CCS(=O)c2ccccc21 (stereo unspecified) | -2 | 23 | 2 | -4 | -3 | -5 | nt | nt
